pKi: −log10 of the molar value. Activity calls are given as the source filed them. The rule behind the calls is not given here.
Key:
Pseudomonas aeruginosa = experiment: Induction of iron uptake in Pseudomonas aeruginosa PAD07 at 100 nM; assay type: functional, organism-based
Method in brief: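 PAD07 P. aeruginosa cells lacking endogenous siderophores, OD600 1, incubated at 37 °C with 100 nM of the 55Fe(III)-loaded compound. Aliquots taken at several times were centrifuged, and cell-pellet 55Fe was measured as iron transported. Repeated with the protonophore CCCP at 0 °C to check TonB-dependent uptake versus passive diffusion.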

[1] = target: T1, Fe(3+)-pyochelin receptor (Pseudomonas aeruginosa (strain ATCC 15692 / PAO1 / 1C / PRS 101 / LMG12228), UniProt P42512); experiment: Displacement of Pch-55Fe(III) from Pseudomonas aeruginosa PAD07 FptA after 1 hr in presence of CCCP; conditions: for pKi: read-out: Ki
T1 sequence (P42512 whole entry): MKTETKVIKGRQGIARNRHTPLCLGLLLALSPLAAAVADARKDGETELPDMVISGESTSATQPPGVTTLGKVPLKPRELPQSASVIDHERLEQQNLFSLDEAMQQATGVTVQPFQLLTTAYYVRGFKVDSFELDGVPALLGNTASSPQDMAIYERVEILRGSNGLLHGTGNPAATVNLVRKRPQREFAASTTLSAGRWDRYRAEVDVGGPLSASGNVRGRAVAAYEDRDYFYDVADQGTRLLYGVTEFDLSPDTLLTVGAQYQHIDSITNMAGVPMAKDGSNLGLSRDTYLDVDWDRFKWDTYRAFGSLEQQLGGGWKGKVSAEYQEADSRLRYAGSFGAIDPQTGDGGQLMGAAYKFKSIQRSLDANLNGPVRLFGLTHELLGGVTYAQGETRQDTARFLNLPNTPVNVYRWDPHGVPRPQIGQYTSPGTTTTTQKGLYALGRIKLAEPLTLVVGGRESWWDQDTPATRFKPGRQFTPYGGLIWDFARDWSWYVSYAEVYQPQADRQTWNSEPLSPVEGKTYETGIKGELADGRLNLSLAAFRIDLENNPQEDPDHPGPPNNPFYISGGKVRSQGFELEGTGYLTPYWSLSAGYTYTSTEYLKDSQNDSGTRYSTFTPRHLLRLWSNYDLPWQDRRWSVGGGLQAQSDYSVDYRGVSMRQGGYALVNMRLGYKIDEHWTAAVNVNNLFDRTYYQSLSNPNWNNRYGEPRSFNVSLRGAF
Method in brief: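 PAD07 P. aeruginosa (mutant lacking pyochelin and pyoverdine), OD600 0.3, held 1 h at 0 °C in 50 mM Tris–HCl pH 8.0 with 200 µM CCCP to block uptake. Tracer 1 nM Pch-55Fe(III) competed by the Fe(III)-loaded compounds over […] range. Inhibition constant (Ki) derived from the competition.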

pKi [1] | Ki [1] | Compound | Activity (Pseudomonas aeruginosa)
5.84 | – | COc1ccc(F)cc1-c1nc(C2SC[C@@H](C(=O)O)N2C)cs1 (mixture of isomers) | inactive
7.95 | – | CN1C(c2csc(-c3ccc(N)cc3O)n2)SC[C@H]1C(=O)O (mixture of isomers) | Active
6.34 | – | COc1ccc(N)cc1-c1nc(C2SC[C@@H](C(=O)O)N2C)cs1 (mixture of isomers) | inactive
– | Not Active | COc1ccccc1-c1nc(C2SC[C@@H](C(=O)O)N2C)cs1 (mixture of isomers) | inactive
– | Not Active | COc1cc(O)ccc1-c1nc(C2SC[C@@H](C(=O)O)N2C)cs1 (mixture of isomers) | inactive
8.19 | – | CN1C(c2csc(-c3ccc(O)cc3O)n2)SC[C@H]1C(=O)O (mixture of isomers) | Active
– | Not Active | CN1C(c2csc(-c3cc(N)ccc3O)n2)SC[C@H]1C(=O)O (mixture of isomers) | inactive
8.01 | – | CN1[C@@H](c2csc(-c3ccccc3O)n2)SC[C@H]1C(=O)O | Active
8.66 | – | CN1[C@@H]([C@H]2CSC(c3ccccc3O)=N2)SC[C@H]1C(=O)O | Active

Source: ChEMBL document CHEMBL3098095, “Synthesis and biological properties of thiazole-analogues of pyochelin, a siderophore of Pseudomonas aeruginosa” (Bioorg Med Chem Lett, 2014)
